How the values were obtained:
[1] = Metabolic stability in human liver microsomes assessed as compound metabolized at 1 uM in the presence of NADPH; assay type: ADME, Microsome; details: read-out: Activity
[2] = Metabolic satbility in mouse liver microsomes assessed as compound remaining at 1 uM after 60 min in the presence of NADPH; assay type: ADME, Microsome; details: read-out: Stability
DLD-1 = test: Cytotoxicity against human DLD1 cells; assay type: functional, cell-based
Summary of the method: (§1)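 IC50 value derived from at least three separate assay runs per sample.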

SF-295 = test: Cytotoxicity against human SF295 cells assessed cell growth; assay type: functional
UO-31 = test: Cytotoxicity against human UO31 cells assessed cell growth; assay type: functional
M14 = test: Cytotoxicity against human M14 cells assessed cell growth; assay type: functional
[3] = Protein binding in mouse plasma at 1 uM; assay type: ADME, cell-free; details: read-out: PPB (converted)
ACHN = test: Cytotoxicity against human ACHN cells assessed cell growth; assay type: functional
IGROV-1 = test: Cytotoxicity against human IGROV1 cells assessed cell growth; assay type: functional
[4] = Metabolic satbility in human liver microsomes assessed as compound remaining at 1 uM after 60 min in the presence of NADPH; assay type: ADME, Microsome; details: read-out: Stability
MDA-MB-468 = test: Cytotoxicity against human MDA-MB-468 cells assessed cell growth; assay type: functional
[5] = Stability in mouse plasma in presence of PBS at 40 uM after 3 hrs; assay type: ADME, cell-free; details: read-out: Stability
SNB-19 = test: Cytotoxicity against human SNB19 cells assessed cell growth; assay type: functional
EKVX = test: Cytotoxicity against human EKVX cells assessed cell growth; assay type: functional
[6] = Solubility at pH 5; assay type: physicochemical; details: buffer
HCT-15 = test: Cytotoxicity against human HCT15 cells assessed cell growth; assay type: functional
[7] = Permeability at 50 uM at pH 7.4 by PAMPA; assay type: ADME; details: read-out: permeability
[8] = Solubility at pH 7.4; assay type: physicochemical; details: buffer
OVCAR-5 = test: Cytotoxicity against human OVCAR5 cells assessed cell growth; assay type: functional
Pseudomonas aeruginosa = test: […] activity against […] aeruginosa 27853 after 24 hrs by broth dilution assay; assay type: functional; details: Pseudomonas aeruginosa, 27853, 24 h
Summary of the method: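 Broth microdilution in microtiter format at a seeding density of 10^3/mL. C. albicans was grown in Sabouraud dextrose broth; S. aureus and P. aeruginosa in cation-supplemented Mueller-Hinton broth. Incubated at 37°C, with growth scored after 24 h. MIC taken as the lowest concentration giving complete growth inhibition.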

BXPC-3 = test: Cytotoxicity against human BxPC3 cells; assay type: functional, cell-based; summary of the method: as §1
ASPC1 = test: Cytotoxicity against human AsPC1 cells; assay type: functional, cell-based; summary of the method: as §1
[9] = Solubility at pH 6.2; assay type: physicochemical; details: buffer
Homo sapiens [10] = organism: Homo sapiens; test: Unbound fraction in human plasma at 1 uM
KM12 = test: Cytotoxicity against human KM12 cells assessed cell growth; assay type: functional
NCI/ADR-RES = test: Cytotoxicity against human NCI/ADR-RES cells; assay type: functional, cell-based; summary of the method: as §1
[11] = Protein binding in mouse plasma at 10 uM; assay type: ADME, cell-free; details: read-out: PPB (converted)
[12] = Permeability at 50 uM at pH 5 by PAMPA; assay type: ADME; details: read-out: permeability
MDA-MB-435 = test: Cytotoxicity against human MDA-MB-435 cells assessed cell growth; assay type: functional
A498 = test: Cytotoxicity against human A498 cells assessed cell growth; assay type: functional
[13] = Permeability at 50 uM at pH 6.2 by PAMPA
A549 = test: Cytotoxicity against human A549 cells; assay type: functional, cell-based; summary of the method: as §1
NCI-H522 = test: Cytotoxicity against human NCI-H522 cells assessed cell growth; assay type: functional
SK-MEL-2 = test: Cytotoxicity against human SK-MEL-2 cells assessed cell growth; assay type: functional
MOLT-4 = test: Cytotoxicity against human MOLT4 cells assessed cell growth; assay type: functional
DU-145 = test: Cytotoxicity against human DU145 cells assessed cell growth; assay type: functional
PANC-1 = test: Cytotoxicity against human PANC1 cells; assay type: functional, cell-based; summary of the method: as §1
Vero = test: Cytotoxicity against african green monkey Vero cells; assay type: cell-based; details: Chlorocebus sabaeus; summary of the method: as §1
SR = test: Cytotoxicity against human SR cells assessed cell growth; assay type: functional
[14] = Stability in PBS at 40 uM after 3 hrs; assay type: physicochemical; details: read-out: Stability
HCC 2998 = test: Cytotoxicity against human HCC2998 cells assessed cell growth; assay type: functional
Homo sapiens [15] = organism: Homo sapiens; test: Protein binding in human plasma at 10 uM; details: read-out: PPB (converted)
U-251 = test: Cytotoxicity against human U251 cells assessed cell growth; assay type: functional
Malme-3M = test: Cytotoxicity against human MALME-3M cells assessed cell growth; assay type: functional
OVCAR-3 = test: Cytotoxicity against human OVCAR-3 cells assessed cell growth; assay type: functional
SK-OV-3 = test: Cytotoxicity against human SKOV3 cells assessed cell growth; assay type: functional

CC(=O)N(C)CCc1cc(Br)c(OCCCNc2ncn(C)c3ncnc2-3)c(Br)c1 [APHROCALLISTIN]
metabolised at 1 µM [1]: 96.9% | remaining at 1 h, 1 µM [2]: 1.44% | IC50 (DLD-1): 7.5 µM | Activity (SF-295): 50.01% | Activity (UO-31): 79.45% | Activity (M14): 73.49% | fraction unbound at 1 µM [3]: 0.15 | Activity (ACHN): 69.23% | Activity (IGROV-1): 64.84% | remaining at 1 h, 1 µM [4]: 3.08% | Activity (MDA-MB-468): 25.48% | remaining at 3 h, 40 µM [5]: 96.3% | Activity (SNB-19): 71.64% | Activity (EKVX): 45.38% | solubility [6]: > 267 µg/mL | Activity (HCT-15): 99.13% | Papp at 50 µM [7]: 321 ×10⁻⁶ cm/s | solubility [8]: > 267 µg/mL | Activity (OVCAR-5): 88.65% | MIC (Pseudomonas aeruginosa): > 500 µg/mL | IC50 (BXPC-3): 70.9 µM | IC50 (ASPC1): > 100 µM | solubility [9]: > 267 µg/mL | fraction unbound at 1 µM (Homo sapiens [10]): 0.044 | Activity (KM12): 88.97% | IC50 (NCI/ADR-RES): 34.3 µM | fraction unbound at 10 µM [11]: 0.309 | Papp at 50 µM [12]: 33 ×10⁻⁶ cm/s | Activity (MDA-MB-435): 62.57% | Activity (A498): 71.71% | Papp at 50 µM [13]: 201 ×10⁻⁶ cm/s | IC50 (A549): 15.9 µM | Activity (NCI-H522): 36.6% | Activity (SK-MEL-2): 71.47% | Activity (MOLT-4): 50.93% | Activity (DU-145): 102.31% | IC50 (PANC-1): 22.8 µM | IC50 (Vero): 76.1 µM | Activity (SR): 10.72% | remaining at 3 h, 40 µM [14]: 99.7% | Activity (HCC 2998): 65.57% | fraction unbound at 10 µM (Homo sapiens [15]): 0.103 | Activity (U-251): 79.39% | Activity (Malme-3M): 76.4% | Activity (OVCAR-3): 87.3% | Activity (SK-OV-3): 94.44%
